Data reported in ChEMBL document CHEMBL1165997, “Sesquiterpenoids from Inula lineariifolia inhibit nitric oxide production” (J Nat Prod, 2010).
pIC50: −log10 of the molar value.

What was measured:
RAW264.7 [1] = experiment: Cytotoxicity against mouse RAW264.7 cells at concentration required inhibit NO synthesis by MTT assay; format: cell-based
RAW264.7 [2] = experiment: Inhibition of LPS-induced NO production in mouse RAW264.7 cells measured after 24 hrs; format: functional, cell-based
Outline: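 RAW264.7 cells, harvested from 100 mm dishes, were seeded at 2 × 10^5 cells/well. They were pretreated with a range of sample concentrations for 30 min, then incubated 24 h with or without LPS at 1 µg/mL. Nitrite in the culture supernatant was measured by the Griess reaction, and IC50 was reported.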

| SMILES | Activity (RAW264.7 [1]) | pIC50 (RAW264.7 [2]; Mus musculus, RAW264.7, 24 h) | pIC50 (RAW264.7 [2]; raw264.7) |
| --- | --- | --- | --- |
| C=C1C[C@@H]2OC(=O)C(=C)[C@H]2C[C@@H]2[C@@H]1[C@@H](OC(C)=O)C[C@@]2(C)O (stereo in doubt; 5) | Non-toxic |  |  |
| C=C1C(=O)O[C@H]2C[C@@H](C)[C@@H]3CC[C@H](O)[C@@]3(C)C[C@H]12 [PSEUDOGUAIANOLIDE] | Non-toxic | 7.00 |  |
| C=C1C(=O)O[C@H]2C[C@H](C)[C@@H]3CC(=O)C(C)=C3C[C@H]12 [XERANTOLIDE] | Non-toxic | 4.45 |  |
| C=C1C(=O)O[C@H]2C=C(C)[C@@H]3CC[C@](C)(O)[C@@H]3C[C@H]12 [4-EPI-ISOINUVISCOLIDE] | Non-toxic | 4.54 |  |
| C[C@@H]1CC[C@H](O)[C@]2(O)CC[C@H](c3cc3=O)C[C@@]12C [INEARIIFOLIANONE] | Non-toxic | 4.89 |  |
| C=C1C(=O)O[C@H]2C=C(C)[C@H]3[C@@H](OC(C)=O)C[C@@](C)(O)[C@@H]3C[C@H]12 (stereo in doubt; 9) [GAILLARDIN] |  |  | 5.53 |
| C=C1C(=O)O[C@H]2C[C@@H](C)[C@@H]3[C@@H](OC(C)=O)C[C@H](O)[C@@]3(C)C[C@H]12 | Non-toxic | 6.60 |  |
| N=C(N)NN [PIMAGEDINE] |  | 5.57 |  |
| C=C1C(=O)O[C@@H]2C[C@H](C)C(CCC(C)=O)=C[C@H](O)[C@H]12 | Non-toxic | 4.88 |  |
| C=C1C(=O)O[C@H]2C=C(CCC(C)=O)[C@H](C)C[C@H](OC(=O)CC)[C@H]12 | Non-toxic | 4.88 |  |
| C=C1C(=O)O[C@H]2C[C@@H](C)[C@H]3[C@@H](OC(C)=O)C[C@@](C)(O)[C@@]34O[C@H]4[C@H]12 | Non-toxic | 4.58 |  |
| C[C@@H]1CC[C@@H]2[C@]3(O)[C@H]1CC[C@@]3(C)C[C@@]2(C)C(=O)O [BRITANLIN C] | Non-toxic | 4.64 |  |
| C=C1C(=O)O[C@@H]2C[C@H](C)C(CCC(C)=O)=CC[C@H]12 [TOMENTOSIN] | Non-toxic | 5.04 |  |
| C=C1C(=O)O[C@H]2C[C@@H](C)[C@@H]3[C@@H](OC(C)=O)C[C@H](O)[C@@]3(C)[C@@H](OC(C)=O)[C@H]12 | Non-toxic | 6.96 |  |
